Consider twelve compounds from ChEMBL document CHEMBL2016492, “Design and synthesis of carbamate and thiocarbamate derivatives and their inhibitory activities of NO production in LPS activated macrophages” (Bioorg Med Chem Lett, 2012).

Calls of active or inactive are those of the source. No cut-off for these calls is given here.

Experiment [1] relates to RAW264.7. Kind of experiment: Inhibition of LPS-induced NO production in mouse RAW264.7 cells at 20 uM after 20 hrs by Griess method. The experiment is classed as functional. To be noted: RAW264.7, 20 h. In a few lines: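 Same nitrite read-out in RAW 264.7 cells: 1% FBS medium, LPS 1 μg/mL with compound at 20 μM for 20 h. Griess reagent, 570 nm, nitrite standard curve. Percent inhibition relative to LPS-only control, n = 3.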
For orientation: The Griess reaction detects nitrite, a stable product of nitric oxide.

The subject of experiment [2] is RAW264.7. In words: Inhibition of LPS-induced NO production in mouse RAW264.7 cells after 20 hrs by Griess method. To be noted: RAW264.7, 20 h. The experiment is classed as functional, cell-based. A digest of the protocol:
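RAW 264.7 cells in 10% FBS-DMEM plated at 1 × 10⁵ cells/mL for 24 h, then switched to 1% FBS medium. Incubated 20 h with LPS (1 μg/mL) ± compounds. Nitrite in supernatant measured with Griess reagent, 10 min at room temperature, absorbance 570 nm, sodium nitrite standard curve. IC50 taken from dose–response curve; mean ± SD of three experiments.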

In experiment [3] the test system is RAW264.7. In words: Inhibition of LPS-induced iNOS protein expression in mouse RAW264.7 cells at 20 uM after 20 hrs by Western blot analysis. Format: functional, cell-based. A digest of the protocol: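 RAW 264.7 cells at 8 × 10⁵ per 60 mm dish treated 20 h with LPS (1 μg/mL) and compound (5, 20 μM). Cells washed and lysed; 20 μg lysate protein run on 8% SDS-PAGE, transferred to PVDF. Probed with anti-iNOS and anti-β-actin (internal control); ECL detection. Representative of three independent experiments.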
Background: Immunoblotting shows a protein as a band on a membrane.

In experiment [4] the test system is RAW264.7. Kind of experiment: Inhibition of LPS-induced iNOS mRNA expression in mouse RAW264.7 cells at 20 uM after 6 hrs by RT-PCR analysis. Format: functional, cell-based. In a few lines:
(§1)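 RAW 264.7 cells at 8 × 10⁵ per 60 mm dish stimulated 6 h with LPS (1 μg/mL) plus compound at 5 or 20 μM. Total RNA extracted; iNOS mRNA measured by RT-PCR with β-actin as internal control. PCR run 25 cycles (94 °C 30 s, 55 °C 30 s, 72 °C 30 s); products run on 2% agarose gel. Representative of three independent experiments.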

Experiment [5] concerns RAW264.7. In words: Inhibition of LPS-induced iNOS mRNA expression in mouse RAW264.7 cells at 5 uM after 6 hrs by RT-PCR analysis. Format: functional, cell-based. A digest of the protocol: as §1
The target in experiment [6] is Transcription factor p65 (Mus musculus) (UniProt Q04207). Kind of experiment: Inhibition of NF-kB p65 nuclear translocation in LPS-stimulated mouse RAW264.7 cells at 5 uM treated 30 mins before LPS challenge measured after 15 mins by Western blot analysis.
Chain of Transcription factor p65 (Mus musculus) (Q04207 whole entry): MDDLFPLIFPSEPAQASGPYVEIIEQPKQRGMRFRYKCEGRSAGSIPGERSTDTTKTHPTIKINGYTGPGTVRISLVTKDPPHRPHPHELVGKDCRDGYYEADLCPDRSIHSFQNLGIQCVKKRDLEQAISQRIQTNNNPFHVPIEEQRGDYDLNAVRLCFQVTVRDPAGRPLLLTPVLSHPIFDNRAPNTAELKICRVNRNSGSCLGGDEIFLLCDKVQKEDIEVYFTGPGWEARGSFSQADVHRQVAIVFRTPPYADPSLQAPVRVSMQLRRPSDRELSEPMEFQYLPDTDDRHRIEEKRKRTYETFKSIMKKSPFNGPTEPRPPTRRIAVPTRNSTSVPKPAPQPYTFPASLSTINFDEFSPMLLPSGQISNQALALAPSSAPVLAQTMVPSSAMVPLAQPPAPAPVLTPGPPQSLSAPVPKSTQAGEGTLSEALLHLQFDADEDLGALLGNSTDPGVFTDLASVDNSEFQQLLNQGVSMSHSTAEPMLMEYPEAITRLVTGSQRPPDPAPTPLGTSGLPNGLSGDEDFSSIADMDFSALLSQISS
Experiment [7] has the same target. In words: Inhibition of NF-kB p65 nuclear translocation in LPS-stimulated mouse RAW264.7 cells at 20 uM treated 30 mins before LPS challenge measured after 15 mins by Western blot analysis.
Experiment [8] deals with RAW264.7. In words: Inhibition of LPS-induced NO production in mouse RAW264.7 cells at 100 uM after 20 hrs by Griess method. The experiment is classed as functional. The conditions noted are these: RAW264.7, 20 h.

Compound `CCNC(=S)Oc1ccc(OCCn2c3ccccc3c3ccccc32)cc1` registered an inhibition at 20 µM in the experiment with RAW264.7 [1] of 10%.

Compound `CSC(=O)Nc1ccc(OCCn2c3ccccc3c3ccccc32)cc1` yielded an inhibition at 20 µM in the experiment with RAW264.7 [1] of 44%.

In the experiment with RAW264.7 [1], `CCNC(=O)Oc1ccc(OCCn2c3ccccc3c3ccccc32)cc1` registered an inhibition at 20 µM of 10%.

With `CCSC(=O)Nc1ccc(OCCn2c3ccccc3c3ccccc32)cc1`, in the experiment on RAW264.7 [1], the inhibition at 20 µM was determined as 26%.

As to `CCOC(=O)CNC(=S)Oc1ccc(OCCn2c3ccccc3c3ccccc32)cc1`, in the experiment on RAW264.7 [1], 20 µM produced 73% inhibition. In the experiment with RAW264.7 [2], this compound displayed an IC50 of 6.5 µM. Further, the inhibition result (in the experiment with RAW264.7 [3]; with RAW264.7 [4]; with RAW264.7 [5]; in experiment [6]; in experiment [7]) was “Active” in each case.

Regarding `COC(=S)Nc1ccc(OCCn2c3ccccc3c3ccccc32)cc1`, the inhibition at 20 µM in the experiment on RAW264.7 [1] came to 60%. In the experiment with RAW264.7 [2], the IC50 is 12 µM. Besides, the inhibition entry (in the experiment on RAW264.7 [3]; in the experiment with RAW264.7 [4]; in experiment [6]; in experiment [7]) was “Active” throughout.

For the compound `CCOC(=O)CNC(=O)Oc1ccc(OCCn2c3ccccc3c3ccccc32)cc1`, the inhibition at 20 µM in the experiment with RAW264.7 [1] is 35%.

Turning to `S=C(Nc1ccc(OCCn2c3ccccc3c3ccccc32)cc1)OCc1ccccc1`, in the experiment on RAW264.7 [1], the inhibition at 20 µM was 18%.

On to `N=C(N)NN` [PIMAGEDINE], for which at 100 µM the inhibition in the experiment with RAW264.7 [8] was 74%.

For `O=C(Nc1ccc(OCCn2c3ccccc3c3ccccc32)cc1)Oc1ccc([N+](=O)[O-])cc1`, the inhibition at 20 µM with RAW264.7 [1] was 22%.

In the experiment with RAW264.7 [1], `CC(C)OC(=S)Nc1ccc(OCCn2c3ccccc3c3ccccc32)cc1` registered an inhibition at 20 µM of 20%.

For the compound `COC(=O)CNC(=O)Oc1ccc(OCCn2c3ccccc3c3ccccc32)cc1`, the inhibition at 20 µM in the experiment with RAW264.7 [1] came out at 33%.

The inhibition is the drop in the measured response relative to a control, in per cent. As a reminder, the IC50 is the midpoint of a concentration-inhibition curve. A lower IC50 goes with greater potency.
